Series [1] in a line: Cytotoxicity against human A2780cis cells incubated for 72 hrs by SRB assay. Format: functional, cell-based. Put shortly: (§1)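 Cells plated in 96-well format and left 24 h, then exposed to serial dilutions of compound for 72 h; growth read by sulforhodamine B staining. Media held 10 % fetal bovine serum and 1 % penicillin-streptomycin. IC50 taken from dose-response curves, means of 2 independent experiments.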
For orientation: Sulforhodamine B stains cellular protein and so reports cell mass.

Another series deals with A549. The series can be described thus: Cytotoxicity against human A549 cells incubated for 72 hrs by SRB assay. The note with it: A549, 72 h. Format: functional, cell-based. Put shortly:
as §1

Series [2] is described as follows: Cytotoxicity against human CCD-18Co cells incubated for 72 hrs by SRB assay. Format: toxicity, cell-based. Put shortly:
as §1

Another series relates to HT-29. Kind of series: Cytotoxicity against human HT-29 cells incubated for 72 hrs by SRB assay. Format: functional, cell-based. Conditions: HT-29, 72 h; call rule not given here. Put shortly: as §1
Another series relates to MCF7. Kind of series: Cytotoxicity against human MCF7 cells incubated for 72 hrs by SRB assay. The class given is functional, cell-based. Conditions: MCF7, 72 h. Put shortly:
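Cells plated in 96-well format and left 24 h, then exposed to serial dilutions of compound for 72 h; growth read by sulforhodamine B staining. Media held 10 % fetal bovine serum and 1 % penicillin-streptomycin.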

A further series relates to A2780. Kind of series: Cytotoxicity against human A2780 cells incubated for 72 hrs by SRB assay. Format: functional, cell-based. The note with it: A2780, 72 h. Put shortly:
as §1

Series [3] in a line: Drug accumulation in human HT-29 cells at 500 nM incubated for 30 mins by fluorescence based analysis. The note with it: ht-29, 0.5 h, 0.5 µM. The class given is ADME, cell-based. Put shortly: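 Live-cell imaging in HT29 cells seeded at 20.000 per well and grown 48 h, then switched to phenol-red-free RPMI 1640. Co-treated with compound at 500 nM, HypoxySense 680 (1:2000, CAIX probe) and Hoechst 33342 nuclear stain. Imaged after 30 min by fluorescence microscopy at Ex/Em 385/425 nm (Hoechst), 555/592 nm (compounds) and 630/681 nm (HypoxySense).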

The nature of series [4]: Resistance index, ratio of IC50 for human A2780cis cells to IC50 for human A2780cis cells. Format: functional. Conditions: in the assay text read “to IC50 for human A2780 cells” for “to IC50 for human A2780cis cells”. Put shortly:
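Resistance index calculated as the ratio of the 72 h SRB IC50 in A2780cis to that in parental A2780.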

A short description of series [5]: Selectivity index, ratio of IC50 for human CCD-18Co cells to IC50 for human A2780cis cells. Put shortly:
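Selectivity index calculated as the ratio of the 72 h SRB IC50 in non-malignant CCD18Co fibroblasts to that in A2780cis.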

Molecules are shown by their SMILES.

In the case of `COc1cccc2c1C(=O)c1c(O)c3c(c(O)c1C2=O)C[C@@](O)(C(=O)CO)C[C@@H]3O[C@H]1C[C@H](N)[C@H](O)[C@H](C)O1` [DOXORUBICIN], the IC50 in series [1] was determined as 0.099 µM; with A549, 0.023 µM; with HT-29, 0.086 µM. Besides, the IC50 at 72 h in series [2] came to 0.269 µM.
On to `CCN(CC)c1ccc2c(-c3ccccc3C(=O)N3CCN(C(=O)c4ccc(CCSc5c(F)c(F)c(S(N)(=O)=O)c(NC6CCCCCCCCCCC6)c5F)cc4)CC3)c3ccc(=[N+](CC)CC)cc-3oc2c1.[Cl-]`, for which the IC50 was found to be 0.26 µM in the series with MCF7; 0.45 µM in series [1]; 0.59 µM in the series on A549; 0.24 µM in the series on A2780; 0.32 µM with HT-29. For the same compound, in [3], the Drug uptake entry is “Active”. In addition, the “Ratio IC50” value is listed as 1.87 in series [4] and 1.22 in series [5]. Besides, the IC50 at 72 h in series [2] was determined as 0.55 µM.
As for `CCN(CC)c1ccc2c(-c3ccccc3C(=O)N3CCN(C(=O)c4ccc(CCSc5c(F)c(F)c(S(N)(=O)=O)c(NC[C@]6(C)CCC[C@]7(C)c8ccc(C(C)C)cc8CC[C@@H]67)c5F)cc4)CC3)c3ccc(=[N+](CC)CC)cc-3oc2c1.[Cl-]`, the IC50 was 0.41 µM with MCF7; 0.46 µM in series [1]; 0.71 µM with A549; 0.38 µM with A2780; 0.53 µM in the series on HT-29. Also, the Drug uptake entry in [3] was “Active”. In addition, the “Ratio IC50” value in series [4] is on record as 1.21; in series [5], 2.22. Further, in [2], the IC50 at 72 h worked out at 1.02 µM.

As a reminder, the IC50 is the concentration needed to halve the response being measured. A lower IC50 goes with greater potency in that assay.

The values above are taken from ChEMBL document CHEMBL5608190, “Dehydroabietylamine-substituted trifluorobenzene sulfonamide rhodamine B hybrids as anticancer agents overcoming drug resistance” (Eur J Med Chem, 2024).
